Assay results taken from ChEMBL document CHEMBL1137082, “Potent and selective conformationally restricted neuronal nitric oxide synthase inhibitors” (J Med Chem, 2004).
Values joined by “and” are separate entries in the source; they are usually repeats but may differ in a detail not shown here. Equal entries are not always repeated.

Legend:
Nitric oxide synthase 3 = molecular target: T1, Nitric oxide synthase 3 (Bos taurus, UniProt P29473); assay: Inhibitory activity against endothelial nitric oxide synthase (eNOS)
T1 sequence (P29473 whole entry): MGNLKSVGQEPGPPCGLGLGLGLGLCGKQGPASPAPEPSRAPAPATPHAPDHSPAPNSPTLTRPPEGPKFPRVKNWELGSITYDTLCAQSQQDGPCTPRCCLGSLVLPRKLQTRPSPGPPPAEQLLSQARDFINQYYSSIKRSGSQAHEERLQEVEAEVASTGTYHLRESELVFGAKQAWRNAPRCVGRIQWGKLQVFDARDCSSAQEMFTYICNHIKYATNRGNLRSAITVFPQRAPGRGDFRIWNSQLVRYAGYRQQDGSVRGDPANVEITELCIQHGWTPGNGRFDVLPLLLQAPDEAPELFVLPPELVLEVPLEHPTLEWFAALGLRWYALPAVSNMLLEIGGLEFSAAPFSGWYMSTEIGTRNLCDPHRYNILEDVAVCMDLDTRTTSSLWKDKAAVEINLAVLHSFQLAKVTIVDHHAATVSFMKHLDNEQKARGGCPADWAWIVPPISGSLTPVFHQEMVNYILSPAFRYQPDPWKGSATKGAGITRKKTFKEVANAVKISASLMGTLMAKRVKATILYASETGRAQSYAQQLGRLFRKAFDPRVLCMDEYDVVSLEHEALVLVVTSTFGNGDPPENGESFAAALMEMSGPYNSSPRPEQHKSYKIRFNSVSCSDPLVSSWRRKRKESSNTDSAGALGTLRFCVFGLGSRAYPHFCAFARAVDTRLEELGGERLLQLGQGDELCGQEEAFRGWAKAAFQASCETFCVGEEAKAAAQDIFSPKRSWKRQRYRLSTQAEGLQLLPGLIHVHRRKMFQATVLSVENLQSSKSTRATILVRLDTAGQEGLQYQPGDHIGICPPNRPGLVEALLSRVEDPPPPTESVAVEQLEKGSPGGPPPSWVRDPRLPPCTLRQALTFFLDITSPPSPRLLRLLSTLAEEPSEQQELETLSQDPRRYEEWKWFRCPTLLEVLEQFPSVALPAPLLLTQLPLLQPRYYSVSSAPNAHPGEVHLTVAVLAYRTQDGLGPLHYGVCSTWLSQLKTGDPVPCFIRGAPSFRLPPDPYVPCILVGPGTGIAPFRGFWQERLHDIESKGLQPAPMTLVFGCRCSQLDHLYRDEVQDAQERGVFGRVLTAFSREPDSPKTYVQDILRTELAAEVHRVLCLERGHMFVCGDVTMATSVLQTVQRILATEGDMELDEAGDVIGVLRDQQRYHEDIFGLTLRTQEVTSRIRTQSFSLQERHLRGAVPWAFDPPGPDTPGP

Nitric oxide synthase 1 [1] = molecular target: T2, Nitric oxide synthase 1 (Rattus norvegicus, UniProt P29476); assay: Inhibitory activity against neuronal nitric oxide synthase (nNOS); Range is 50-100 uM
Nitric oxide synthase 1 [2] = molecular target: T2, Nitric oxide synthase 1; assay: Inhibitory activity against neuronal nitric oxide synthase (nNOS)
[3] = molecular target: T3, Nitric oxide synthase, inducible (Mus musculus) (UniProt P29477); assay: Inhibitory activity against inducible nitric oxide synthase (iNOS) at 100 uM; parameters: scale not given: the % may be the effect or the level left
T3 sequence (whole entry): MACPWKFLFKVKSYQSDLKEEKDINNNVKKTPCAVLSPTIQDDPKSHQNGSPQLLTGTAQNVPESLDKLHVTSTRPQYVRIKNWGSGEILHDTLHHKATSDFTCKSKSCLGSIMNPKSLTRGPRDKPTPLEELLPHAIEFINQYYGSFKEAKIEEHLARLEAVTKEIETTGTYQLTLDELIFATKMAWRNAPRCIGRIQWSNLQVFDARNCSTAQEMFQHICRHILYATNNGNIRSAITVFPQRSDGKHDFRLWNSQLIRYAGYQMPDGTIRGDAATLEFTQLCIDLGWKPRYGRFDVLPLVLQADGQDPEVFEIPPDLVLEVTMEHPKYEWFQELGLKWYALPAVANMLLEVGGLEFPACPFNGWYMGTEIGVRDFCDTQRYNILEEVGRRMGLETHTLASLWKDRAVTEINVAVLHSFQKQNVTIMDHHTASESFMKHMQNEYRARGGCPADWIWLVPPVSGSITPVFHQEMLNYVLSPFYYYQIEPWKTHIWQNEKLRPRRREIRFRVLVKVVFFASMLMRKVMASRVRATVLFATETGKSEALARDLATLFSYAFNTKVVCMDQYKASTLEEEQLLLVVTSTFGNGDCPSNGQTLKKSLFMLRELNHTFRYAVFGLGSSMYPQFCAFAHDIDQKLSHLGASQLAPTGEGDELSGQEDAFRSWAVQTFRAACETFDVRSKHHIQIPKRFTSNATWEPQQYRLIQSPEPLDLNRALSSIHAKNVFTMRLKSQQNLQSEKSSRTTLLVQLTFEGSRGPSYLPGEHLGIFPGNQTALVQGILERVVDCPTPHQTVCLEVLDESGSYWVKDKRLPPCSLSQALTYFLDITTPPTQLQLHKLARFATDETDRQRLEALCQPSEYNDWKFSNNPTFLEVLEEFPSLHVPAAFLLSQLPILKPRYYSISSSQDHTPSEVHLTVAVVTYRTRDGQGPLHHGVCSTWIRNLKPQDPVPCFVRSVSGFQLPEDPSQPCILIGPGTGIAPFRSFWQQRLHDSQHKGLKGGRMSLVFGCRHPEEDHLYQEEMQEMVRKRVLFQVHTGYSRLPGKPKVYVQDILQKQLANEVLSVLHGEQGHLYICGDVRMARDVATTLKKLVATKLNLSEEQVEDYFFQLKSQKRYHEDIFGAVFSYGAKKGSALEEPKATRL
Summary of the method: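 Single-point screen against murine macrophage iNOS: enzyme residual activity measured at 100 μM inhibitor. NO formation monitored by hemoglobin capture assay with a UV/vis spectrophotometer.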

T2 sequence (P29476 whole entry): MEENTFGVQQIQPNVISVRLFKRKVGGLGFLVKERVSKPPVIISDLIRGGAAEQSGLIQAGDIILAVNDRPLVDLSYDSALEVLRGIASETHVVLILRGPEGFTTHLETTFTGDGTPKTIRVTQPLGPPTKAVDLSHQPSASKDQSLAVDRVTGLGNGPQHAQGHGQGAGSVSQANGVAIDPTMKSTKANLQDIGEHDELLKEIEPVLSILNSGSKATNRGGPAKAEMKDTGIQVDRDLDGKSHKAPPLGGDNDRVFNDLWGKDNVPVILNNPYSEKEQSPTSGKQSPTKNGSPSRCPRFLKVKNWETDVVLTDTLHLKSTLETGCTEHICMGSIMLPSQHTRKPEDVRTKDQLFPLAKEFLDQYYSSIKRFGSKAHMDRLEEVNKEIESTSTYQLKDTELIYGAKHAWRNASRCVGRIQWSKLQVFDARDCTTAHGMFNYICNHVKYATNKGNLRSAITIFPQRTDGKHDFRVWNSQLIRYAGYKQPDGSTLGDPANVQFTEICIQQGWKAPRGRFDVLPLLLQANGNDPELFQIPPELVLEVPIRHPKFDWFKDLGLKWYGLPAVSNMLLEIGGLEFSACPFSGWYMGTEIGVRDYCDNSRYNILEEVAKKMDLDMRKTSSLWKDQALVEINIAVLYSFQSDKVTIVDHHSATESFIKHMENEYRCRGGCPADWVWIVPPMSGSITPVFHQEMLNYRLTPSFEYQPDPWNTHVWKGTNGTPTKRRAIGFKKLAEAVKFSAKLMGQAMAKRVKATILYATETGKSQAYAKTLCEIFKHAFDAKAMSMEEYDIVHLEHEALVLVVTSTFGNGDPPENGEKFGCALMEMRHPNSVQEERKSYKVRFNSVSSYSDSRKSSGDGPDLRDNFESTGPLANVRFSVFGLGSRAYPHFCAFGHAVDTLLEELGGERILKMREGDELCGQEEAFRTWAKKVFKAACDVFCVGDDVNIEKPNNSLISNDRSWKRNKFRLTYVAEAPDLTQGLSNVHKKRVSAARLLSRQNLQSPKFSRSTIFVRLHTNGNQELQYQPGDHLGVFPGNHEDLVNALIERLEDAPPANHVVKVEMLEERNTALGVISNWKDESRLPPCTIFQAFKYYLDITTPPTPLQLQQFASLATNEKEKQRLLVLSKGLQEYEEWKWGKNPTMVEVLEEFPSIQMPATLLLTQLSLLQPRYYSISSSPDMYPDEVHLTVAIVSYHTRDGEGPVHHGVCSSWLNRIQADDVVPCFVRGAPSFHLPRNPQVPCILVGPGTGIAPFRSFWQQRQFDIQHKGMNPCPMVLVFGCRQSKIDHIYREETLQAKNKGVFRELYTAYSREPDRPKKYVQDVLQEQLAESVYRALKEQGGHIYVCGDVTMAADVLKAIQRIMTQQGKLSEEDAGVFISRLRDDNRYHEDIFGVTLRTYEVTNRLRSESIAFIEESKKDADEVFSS

Compound | IC50 (Nitric oxide synthase 3) | also measured
[N-]=[N+]=N[C@H]1CN[C@@H](C(=O)C[C@@H](CCC/N=C(\N)N[N+](=O)[O-])C(N)=O)C1 | > 100 µM | –
[N-]=[N+]=N[C@@H]1CN[C@@H](C(=O)C[C@@H](CCC/N=C(\N)N[N+](=O)[O-])C(N)=O)C1 | > 100 µM | IC50 (Nitric oxide synthase 1 [1]): < 100 µM
NC(=O)[C@@H]1C[C@@H](NC(=O)C(F)(F)F)CN1C(=O)[C@H](N)CCC/N=C(\N)N[N+](=O)[O-] | > 100 µM | –
NC(=O)[C@@H]1C[C@H](N)CN1C(=O)[C@H](N)CCC/N=C(\N)N[N+](=O)[O-] | > 100 µM | –
NC(=O)C1CC(N)CN1C(=O)C(N)CCC/N=C(\N)N[N+](=O)[O-] (stereo unspecified) | > 100 µM | –
NC(=O)[C@@H]1C[C@@H](NC(=O)C(F)(F)F)CN1C(=O)[C@@H](N)CCC/N=C(\N)N[N+](=O)[O-] | > 100 µM | IC50 (Nitric oxide synthase 1 [2]): ~100 µM
NC(=O)[C@@H]1C[C@H](NC(=O)C(F)(F)F)CN1C(=O)[C@H](N)CCC/N=C(\N)N[N+](=O)[O-] | > 100 µM | –
NC(=O)[C@@H]1C[C@@H](N)CN1C(=O)[C@H](N)CCC/N=C(\N)N[N+](=O)[O-] | > 100 µM | –
NC(=O)[C@@H]1C[C@@H](N)CN1C(=O)[C@@H](N)CCC/N=C(\N)N[N+](=O)[O-] | > 100 µM | IC50 (Nitric oxide synthase 1 [2]): ~100 µM
NC(=O)[C@@H]1C[C@H](N)CN1C(=O)[C@@H](N)CCC/N=C(\N)N[N+](=O)[O-] | > 100 µM | –
NC(=O)[C@@H]1C[C@H](NC(=O)C(F)(F)F)CN1C(=O)[C@@H](N)CCC/N=C(\N)N[N+](=O)[O-] | > 100 µM | –
CC(=N)Nc1cccc(CN)c1 | 0.48 µM and 1.1 µM | IC50 (Nitric oxide synthase 1 [2]): 0.011 µM
NC(=O)[C@@H]1C[C@@H](NC(=O)[C@H](N)CCC/N=C(\N)N[N+](=O)[O-])CN1 | – | Activity [3]: 97%
NC(=O)[C@@H]1C[C@H](NC(=O)[C@@H](N)CCC/N=C(\N)N[N+](=O)[O-])CN1 | – | Activity [3]: 95%
NC(=O)[C@@H]1C[C@H](NC(=O)[C@H](N)CCC/N=C(\N)N[N+](=O)[O-])CN1 | – | Activity [3]: 96%
[N-]=[N+]=N[C@H]1CNC(C(=O)N[C@H](CCCNC(=N)N[N+](=O)[O-])C(N)=O)C1 (single isomer, unassigned) | > 100 µM | IC50 (Nitric oxide synthase 1 [1]): < 100 µM
[N-]=[N+]=N[C@@H]1CNC(C(=O)N[C@H](CCCNC(=N)N[N+](=O)[O-])C(N)=O)C1 (single isomer, unassigned) | > 100 µM | –
N=C(NCCC[C@@H](NC(=O)C1C[C@H](N)CN1)C(N)=O)N[N+](=O)[O-] (single isomer, unassigned) | > 100 µM | –
N=C(NCCC[C@@H](NC(=O)C1C[C@@H](N)CN1)C(N)=O)N[N+](=O)[O-] (single isomer, unassigned) | > 100 µM | –
N=C(NCCC[C@H](NC(=O)C1C[C@@H](N)CN1)C(N)=O)N[N+](=O)[O-] (single isomer, unassigned) | > 100 µM | –

Compound | IC50 (Nitric oxide synthase 3) | also measured
N=C(NCCC[C@H](NC(=O)C1C[C@H](N)CN1)C(N)=O)N[N+](=O)[O-] (single isomer, unassigned) | > 100 µM | –
[N-]=[N+]=N[C@@H]1CNC(C(=O)N[C@@H](CCC/N=C(\N)N[N+](=O)[O-])C(N)=O)C1 (single isomer, unassigned) | > 100 µM | –
[N-]=[N+]=N[C@H]1CNC(C(=O)N[C@@H](CCC/N=C(\N)N[N+](=O)[O-])C(N)=O)C1 (single isomer, unassigned) | > 100 µM | IC50 (Nitric oxide synthase 1 [1]): < 100 µM
N=C(NCCC[C@@H](N)C(=O)NC1CNC(C(N)=O)C1)N[N+](=O)[O-] (single isomer, unassigned) | – | Activity [3]: 96%
N=C(NCCC[C@@H](N)C(=O)N[C@H]1CNC(C(N)=O)C1)N[N+](=O)[O-] (single isomer, unassigned) | – | Activity [3]: 97%
N=C(NCCC[C@H](N)C(=O)N[C@H]1CNC(C(N)=O)C1)N[N+](=O)[O-] (single isomer, unassigned) | – | Activity [3]: 94%
N=C(NCCC[C@H](N)C(=O)N1CC(NC(=O)C(F)(F)F)C[C@@H]1C(N)=O)N[N+](=O)[O-] (single isomer, unassigned; cis) | > 100 µM | –
[N-]=[N+]=NC1CN[C@@H](C(=O)N[C@H](CCCNC(=N)N[N+](=O)[O-])C(N)=O)C1 (single isomer, unassigned; cis) | > 100 µM | –
N=C(NCCC[C@@H](N)C(=O)N1CC(NC(=O)C(F)(F)F)C[C@@H]1C(N)=O)N[N+](=O)[O-] (single isomer, unassigned; cis) | > 100 µM | –
N=C(NCCC[C@H](N)C(=O)N1CC(N)C[C@@H]1C(N)=O)N[N+](=O)[O-] (single isomer, unassigned; cis) | > 100 µM | –
N=C(NCCC[C@@H](N)C(=O)N1CC(N)C[C@@H]1C(N)=O)N[N+](=O)[O-] (single isomer, unassigned; cis) | > 100 µM | IC50 (Nitric oxide synthase 1 [2]): ~100 µM
N=C(NCCC[C@@H](NC(=O)[C@H]1CC(N)CN1)C(N)=O)N[N+](=O)[O-] (single isomer, unassigned; cis) | > 100 µM | IC50 (Nitric oxide synthase 1 [1]): < 100 µM
N=C(NCCC[C@H](NC(=O)[C@H]1CC(N)CN1)C(N)=O)N[N+](=O)[O-] (single isomer, unassigned; cis) | > 100 µM | IC50 (Nitric oxide synthase 1 [1]): < 100 µM
NC(=O)[C@H]1CC(N)CN1C(=O)[C@@H](N)CCC/N=C(\N)N[N+](=O)[O-] (single isomer, unassigned; trans) | > 100 µM | –
NC(=O)[C@H]1CC(NC(=O)C(F)(F)F)CN1C(=O)[C@H](N)CCC/N=C(/N)N[N+](=O)[O-] (single isomer, unassigned; trans) | > 100 µM | –
N=C(NCCC[C@H](N)C(=O)N1CC(NC(=O)C(F)(F)F)C[C@@H]1C(N)=O)N[N+](=O)[O-] (single isomer, unassigned; trans) | > 100 µM | –
[N-]=[N+]=NC1CN[C@@H](C(=O)N[C@H](CCCNC(=N)N[N+](=O)[O-])C(N)=O)C1 (single isomer, unassigned; trans) | > 100 µM | –
N=C(NCCC[C@@H](NC(=O)[C@H]1CC(N)CN1)C(N)=O)N[N+](=O)[O-] (single isomer, unassigned; trans) | > 100 µM | IC50 (Nitric oxide synthase 1 [1]): < 100 µM
N=C(NCCC[C@H](NC(=O)[C@H]1CC(N)CN1)C(N)=O)N[N+](=O)[O-] (single isomer, unassigned; trans) | > 100 µM | IC50 (Nitric oxide synthase 1 [1]): < 100 µM
N=C(NCCC[C@@H](N)C(=O)N1CC(N)C[C@@H]1C(N)=O)N[N+](=O)[O-] (single isomer, unassigned; trans) | > 100 µM | –
